Calb FLC: affects C. albicans growth with fluconazole | 300,000 compounds, 0.57% hits | growth inhibition, % (test concentration not listed) | C. albicans CaCi-2 (fluconazole-resistant clinical isolate) + fluconazole, Alamar Blue growth, 48 h;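 active = growth inhibition above about 58% in most replicates, limit read from the data, passing the limit was not always enough; inconclusive = exactly half the replicates above a set limit; inactive = most replicates below a set limit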;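 note: all wells also contain fluconazole at 8 µg/ml as a sub-toxic cotreatment; 0% = median of DMSO wells and 100% = median of geldanamycin control wells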
T cruzi inh: blocks replication of Trypanosoma cruzi. AID 1885. 300,000 compounds, 1.4% hits. inhibition, % (concentration not given with the values). T. cruzi beta-gal in NIH3T3, luminescence, 90 h;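 active = mean inhibition across valid replicates above about 55%, limit read from the data; inconclusive = mean below that limit but half or more replicates reach it; inactive = mean below it, under half of replicates reach it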;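 note: signal also drops with host cell toxicity which is not excluded here; 0% = plate median of DMSO wells and 100% = zero luminescence signal; higher percent means less beta-gal luminescence so fewer parasites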
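Assay system: NIH/3T3 fibroblasts plus reporter T. cruzi. Amount: NIH/3T3 cells, 5,000 per well. Buffer or medium: DMEM, 2% fetal bovine serum. Doses: compound pinned at 50 nL/well, DMSO. Schedule: ≥90 h infection period, 3 h prior cell attachment. Signal: luminescent β-galactosidase signal after 60 min lysis. Read-out: parasite load inhibition, %.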
CSC inhib: cancer stem cell inhibition; cancer stem cell-like cells viability, luminescence; inhibition, % at 7.5 µM; 300,000 compounds, 1.1% hits; AID 2717; in the data active = inhibition above about 75%; inconclusive = no clear call, values can overlap the other calls; tested in HMLE shEcad cells
Beta cell apopt: beta cell apoptosis inhibition; AID 435005; protection from apoptosis, % (no concentration beside the values); INS-1E cytokine-induced death, ATP luminescence, 48 h; percent of positive-control rescue, neutral wells zero; 300,000 compounds, 0.8% hits;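 active = Every replicate reaches about 75%, or at least half do and their mean reaches it too, limit read from the data; inconclusive = At least half of replicates reach the limit but their mean does not; inactive = Under half of replicates reach the limit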;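 note: 0% = cytokine-treated negative control wells and 100% = positive control rescue; higher means more ATP so stronger rescue from cytokine killing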
PolyA inh: blocks polyadenylation in yeast reporter cells. activity score, % at 12 µM. 300,000 compounds, 0.02% hits. S. cerevisiae SKY197-pL101 polyadenylation reporter, beta-gal luminescence; efflux-impaired pdr1/pdr3 knockout yeast; score 100 = 6 SD above DMSO;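 active = lowest replicate activity score at least 50, where 100 means six control SD above control mean; inconclusive = lowest score under 50 but half or more replicates reach 50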;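 note: yeast exposed to compound for 9 h at 30 °C; higher score means more reporter readthrough which indicates perturbed polyadenylation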
HIF act: HIF pathway transcriptional activation. U2OS HRE-luciferase reporter, luminescence; normalized: DMSO 0%, desferrioxamine 100%. activation, % at 7.5 µM (by protocol). 300,000 compounds, 0.32% hits. AID 1910;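 active = mean activation of at least 10% of the iron chelator positive control signal, with at least half of replicates also reaching 10%; inconclusive = mean and replicate majority disagree about reaching 10%; inactive = mean and most replicates under 10%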
An asterisk follows results filed as active; ? = inconclusive; · = no result given; ! = repeats disagree. This is a sample that favours compounds with a hit; in the whole collection about 3.1% have one here.

SMILES	Calb FLC	T cruzi inh	CSC inhib	Beta cell apopt	PolyA inh	HIF act
C/C(=N\NC(=O)c1cccc(Br)c1)c1ccccn1	-14	50	139*	105*	7	1
O=c1cc(-c2ccccc2Cl)oc2c(NS(=O)(=O)c3cc(Cl)cc(Cl)c3O)ccc(O)c12	?	-5	102*	45	11	0
COc1ccc2nc(-n3c(O)c(C4=c5ccccc5=NC4=O)[nH]c3=S)sc2c1	-3	-4	111*	10	-1	0
Cc1ccc2c(c1)CCCN2S(=O)(=O)c1cccc(C(=O)Nc2ccccc2C(=O)O)c1	26	58*	62	3	-8	0
CN1CCN(C(=O)C23CC4CC(C2)CC(c2ccccc2)(C4)C3)CC1	-2	41	40	·	12	0
Cc1cc([N+](=O)[O-])cc(/C=N\NC(=O)C2COc3ccccc3O2)c1O (stereo unspecified)	-45	-1	10	8	0	3
COc1ccc(C)cc1NC(=O)NNC(=O)c1ccoc1C	-6	-14	·	-6	21	0
CCn1ncc(CN2CCCC(C(=O)c3cccc(OC(C)C)c3)C2)c1C (stereo unspecified)	-10	65*	24	-7	-3	0
O=C1/C(=C/c2ccc(N3CCOCC3)o2)SC(=Nc2ccccc2)N1CCc1c[nH]c2ccccc12	1	71*	85*	101*	12	-4
O=C(NNC(=O)c1cccc(S(=O)(=O)N2CCCCC2)c1)c1ccccc1	·	·	-11	-1	·	·
Oc1ccc(N2CCN(C(=S)NCCc3ccccc3)CC2)cc1	106*	23	1	3	-1	1
OC(COc1ccc2ccccc2c1Br)Cn1cnc(-c2ccccc2)c1 (stereo unspecified)	-3	23	101*	3	-20	0
COc1cc(CN(C)CCc2ccccn2)cc(OC)c1OC	1	14	-14	-3	24	0
Cc1ccc(-n2c(CC#N)n[nH]c2=S)c(C)c1	12	1	9	0	12	0
O=C(NS(=O)(=O)Oc1cccc(Cl)c1Cl)OC[C@@H]1CCCN2CCCCC12 (stereo partly specified)	-10	-11	7	3	16	0
CCc1ccc(S(=O)(=O)Nc2ccc(N3CCN(C)CC3)cc2)cc1	5	·	27	6	17	0
O=c1[nH]c(CN2CCN(c3ccc(O)cc3)CC2)nc2scc(-c3ccc(Cl)cc3)c12	24	19	105*	8	-4	1
COc1ccc(NC(=O)C(=O)NNC(=O)c2ccc(Cl)cc2Cl)cc1	?	-22	1	0	-11	512*
CCOc1cc(C(=O)N2CCC(CC3CC(c4ccc(Cl)cc4)=NO3)(C(=O)NCC3CCCCC3)CC2)cc(OCC)c1OCC (stereo unspecified)	21	27	9	0	15	-2
Oc1ccc(-c2nc(=S)[nH][nH]2)cc1	7	·	5	-3	1	·
S=c1[nH]nc(-c2ccccc2)n1/N=C/c1ccc(-c2ccccc2Cl)o1	28	3	102*	7	12	0
Cc1cc(N2CCCC2=O)cc(C)c1S(=O)(=O)NCCOc1ccc(C(C)(C)C)cc1	18	14	7	109*	0	0
O=C(COc1ccc([N+](=O)[O-])cc1Cl)N1CCc2ccccc21	·	·	-13	4	·	·
CC(C)(C)C(=O)COC(=O)c1ccc2c(c1)C(=O)N(Cc1ccco1)C2=O	-9	-13	-8	-1	-1	0
COc1ccc(C(=O)NC(=S)NNC(=O)c2ccccc2C)cc1	101*	-13	14	10	-12	0
SMILES	Calb FLC	T cruzi inh	CSC inhib	Beta cell apopt	PolyA inh	HIF act
COc1ccc(/C=N/NC(C)(C)C)c(OC)c1	3	-9	31	-8	17	-1
COc1ccc(Oc2ccc(-c3ccn[nH]3)cc2)cc1	2	15	-1	-3	-20	3
COc1ccc(/C(C)=N/NC(=O)c2cccc(S(=O)(=O)N3CCCC3)c2)c(O)c1	5	61*	100*	109*	13	33*
CCn1c(-c2ccccc2)c(C(=O)CCl)c2ccccc21	9	61*	1	?	-20	-7
Cc1cc(=O)oc2c3c(cc(OCC(=O)NC(C)C)c12)OC(C)(C)CC3	15	-3	-1	5	-18	0
O=C(Nc1cccnc1)C1(F)C(F)(F)C(F)(F)C(F)(F)C(F)(F)C1(F)F	-17	-15	-9	110*	-8	-1
CC1CCN(S(=O)(=O)c2ccc(NC(=O)Cn3nnc(-c4ccccc4F)n3)cc2)CC1	-20	69*	11	4	-12	-1
COc1ccccc1N=Nc1ccc(O)c2ncccc12	97*	46	27	20	-5	11*
Cc1ccc(-n2c(Cc3ccccc3)n[nH]c2=S)c(C)c1	72*	-6	7	-7	-7	0
CCC(C)(C)C1CCc2nc3ccccc3c(C(=O)OC(C)C(=O)Nc3c(C)n(C)n(-c4ccccc4)c3=O)c2C1 (stereo unspecified)	-7	32	22	0	-3	0
CCc1ccc(S(=O)(=O)Nc2ccc(O)c3c(=O)cc(-c4ccccc4Cl)oc23)cc1	-7	-1	15	4	-13	0
COCCNC(=O)NC1(C(F)(F)F)Oc2ccc(Cl)cc2O1 (stereo unspecified)	-22	-1	75*	-2	-6	2
CC(C)NCCCCOc1ccc(Br)cc1Cl	7	29	7	-5	21	0
COc1ccc2c(c1)CCCC21NC(=O)N(CC(=O)c2cc(F)ccc2F)C1=O (stereo unspecified)	·	·	·	-3	·	·
O=C(Nc1nc2ccc(S(=O)(=O)N3CCCCC3)cc2s1)c1ccncc1	103*	17	7	-1	-18	0
COc1ccc(-n2nc(C(=O)NCC(=O)N3CCN(c4ccc(F)cc4)CC3)c3ccccc3c2=O)c(OC)c1	99*	8	-10	4	2	2
CCN(C(=O)CCc1nnc2ccc(NCc3ccco3)nn12)c1ccccc1	-1	1	-6	·	5	-1
NC(=O)c1ccc(N2CCN(S(=O)(=O)c3cccs3)CC2)c([N+](=O)[O-])c1	·	·	-3	82*	·	·
CCC(C)Sc1ccc(-c2nc3ccc(C)cn3c2NC2CCCCC2)cc1 (stereo unspecified)	0	72*	49	40	2	-5
COc1cc(/C=C(/C#N)c2nc3ccccc3[nH]2)ccc1OCC(=O)Nc1ccccc1C(C)C	10	15	100*	62	7	-2
Cn1nc([N+](=O)[O-])nc1Sc1ccc(Cl)cc1	3	69*	-5	·	-17	0
CC(=O)N1CCN(C(=O)COC(=O)c2ccc(S(C)(=O)=O)cc2)CC1	·	·	-19	-3	·	·
Cc1csc(NC(=O)c2cccn2C)n1	-2	-5	·	·	4	1

High-throughput results as filed in PubChem.
